# According to ChEMBL document CHEMBL2390862, “Enmein-type diterpenoid analogs from natural kaurene-type oridonin: Synthesis and their antitumor biological evaluation” (Eur J Med Chem, 2013):
# Legend:
# [1] = system: Bel-7402; assay: Induction of apoptosis in human Bel7402 cells assessed as late apoptotic cells at 0.3 uM after 2 days by Annexin-V/FITC-propidium iodide staining-based flow cytometry (reference value: 2.2 %); type: functional
# [2] = system: Bel-7402; assay: Cell cycle arrest in human Bel7402 cells assessed as accumulation at G2/M phase at 0.6 uM after 48 hrs by propidium iodide staining-based FACS analysis (reference value: 12.60 %); type: functional
# In short: (§1)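 Bel-7402 cells seeded at 5.0 × 10³ cells/well and incubated 24 h at 37 °C, then exposed to test compound or DMSO solvent control for 48 h. Cells fixed in 70% ethanol, RNase-treated, PI-stained; DNA content of nuclei measured by flow cytometry.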
# [3] = system: Bel-7402; assay: Induction of mitochondrial membrane depolarization in human Bel7402 cells assessed as normal cells at 0.3 uM after 48 hrs by JC-1 staining-based flow cytometry; type: functional
# [4] = system: Bel-7402; assay: Cell cycle arrest in human Bel7402 cells assessed as accumulation at G1 phase at 0.6 uM after 48 hrs by propidium iodide staining-based FACS analysis (reference value: 48.23 %); type: functional; in short: as §1
# [5] = system: Bel-7402; assay: Induction of apoptosis in human Bel7402 cells assessed as early apoptotic cells at 0.3 uM after 2 days by Annexin-V/FITC-propidium iodide staining-based flow cytometry (reference value: 2.6 %); type: functional
# [6] = system: Bel-7402; assay: Induction of apoptosis in human Bel7402 cells assessed as early apoptotic cells at 0.15 uM after 2 days by Annexin-V/FITC-propidium iodide staining-based flow cytometry (reference value: 2.6 %); type: functional
# [7] = system: MGC-803; assay: Cytotoxicity against human MGC803 cells after 72 hrs by MTT assay; type: functional, cell-based; details: MGC-803, 72 h
# In short: (§2)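 K562, CaEs-17, Bel-7402 and MGC-803 cells in log phase seeded at 5 × 10⁴ cells/mL, incubated with or without test compounds at 37 °C, 5% CO₂; after 72 h MTT (5 mg/mL stock) added for 4 h, formazan dissolved in DMSO, OD read at 490 nm. Negative reference 0.1% DMSO, Taxol positive control. IC50 as mean ± S.D. of three independent experiments.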
# [8] = system: Bel-7402; assay: Induction of apoptosis in human Bel7402 cells assessed as viable cells at 0.15 uM after 2 days by Annexin-V/FITC-propidium iodide staining-based flow cytometry (reference value: 94.1 %); type: functional; details: Bel-7402, 48 h, read-out: Activity
# [9] = system: K562; assay: Cytotoxicity against human K562 cells after 72 hrs by MTT assay; type: functional, cell-based; details: K562, 72 h; in short: as §2
# [10] = system: Bel-7402; assay: Induction of apoptosis in human Bel7402 cells assessed as late apoptotic cells at 0.6 uM after 2 days by Annexin-V/FITC-propidium iodide staining-based flow cytometry (reference value: 2.2 %); type: functional
# [11] = system: Bel-7402; assay: Induction of apoptosis in human Bel7402 cells assessed as viable cells at 0.3 uM after 2 days by Annexin-V/FITC-propidium iodide staining-based flow cytometry (reference value: 94.1 %); type: functional; details: Bel-7402, 48 h, read-out: Activity
# [12] = system: Bel-7402; assay: Induction of mitochondrial membrane depolarization in human Bel7402 cells assessed as apoptotic cells after 48 hrs by JC-1 staining-based flow cytometry; type: functional, cell-based
# In short: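 In triplicate, Bel-7402 cells cultured overnight, then incubated with compound (0, 0.15, 0.3, […] as printed) or vehicle for 48 h, stained with the lipophilic cationic dye JC-1. Cells with collapsed mitochondrial membrane potential counted by flow cytometry.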
# [13] = system: Bel-7402; assay: Cell cycle arrest in human Bel7402 cells assessed as accumulation at G2/M phase at 0.3 uM after 48 hrs by propidium iodide staining-based FACS analysis (reference value: 12.60 %); type: functional; in short: as §1
# [14] = system: Bel-7402; assay: Induction of apoptosis in human Bel7402 cells at 0.15 uM after 48 hrs by propidium iodide staining-based FACS analysis (reference value: 1.67 %); type: functional; in short: as §1
# [15] = system: Bel-7402; assay: Induction of apoptosis in human Bel7402 cells assessed as early and late apoptotic cells at 0.15 uM after 2 days by Annexin-V/FITC-propidium iodide staining-based flow cytometry (reference value: 4.8 %); type: functional
# [16] = system: Bel-7402; assay: Cell cycle arrest in human Bel7402 cells assessed as accumulation at S phase at 0.6 uM after 48 hrs by propidium iodide staining-based FACS analysis (reference value: 39.17 %).; type: functional; in short: as §1
# [17] = system: Bel-7402; assay: Induction of apoptosis in human Bel7402 cells after 2 days by Annexin-V/FITC-propidium iodide staining-based flow cytometry; type: functional, cell-based
# [18] = system: Bel-7402; assay: Induction of mitochondrial membrane depolarization in human Bel7402 cells assessed as normal cells at 0.6 uM after 48 hrs by JC-1 staining-based flow cytometry; type: functional
# [19] = system: Bel-7402; assay: Induction of apoptosis in human Bel7402 cells assessed as late apoptotic cells at 0.15 uM after 2 days by Annexin-V/FITC-propidium iodide staining-based flow cytometry (reference value: 2.2 %); type: functional
# [20] = system: Bel-7402; assay: Induction of apoptosis in human Bel7402 cells at 0.3 uM after 48 hrs by propidium iodide staining-based FACS analysis (reference value: 1.67 %); type: functional; in short: as §1
# [21] = system: Bel-7402; assay: Induction of apoptosis in human Bel7402 cells at 0.6 uM after 48 hrs by propidium iodide staining-based FACS analysis (reference value: 1.67 %); type: functional; in short: as §1
# [22] = system: Bel-7402; assay: Induction of apoptosis in human Bel7402 cells assessed as early and late apoptotic cells at 0.6 uM after 2 days by Annexin-V/FITC-propidium iodide staining-based flow cytometry (reference value: 4.8 %); type: functional
# [23] = Cytotoxicity against human CaEs17 cells after 72 hrs by MTT assay; type: functional, cell-based; details: CaEs17, 72 h; in short: as §2
# [24] = system: Bel-7402; assay: Induction of apoptosis in human Bel7402 cells assessed as increase in Fas expression after 48 hrs by Western blotting analysis; type: functional, cell-based
# In short: (§3)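 Bel-7402 cells treated with vehicle control or compound at 0.15, 0.3 or […] (so in the source). Lysates at […] protein per lane (so in the source) separated by 10% SDS-PAGE, transferred to nitrocellulose and immunoblotted, with β-actin measured as reference. Significance vs. vehicle control marked at P < 0.05 and P < 0.01.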
# [25] = system: Bel-7402; assay: Cell cycle arrest in human Bel7402 cells assessed as accumulation at G1 phase at 0.15 uM after 48 hrs by propidium iodide staining-based FACS analysis (reference value: 48.23 %); type: functional; in short: as §1
# [26] = system: Bel-7402; assay: Cell cycle arrest in human Bel7402 cells assessed as accumulation at G1 phase at 0.3 uM after 48 hrs by propidium iodide staining-based FACS analysis (reference value: 48.23 %); type: functional; in short: as §1
# [27] = system: Bel-7402; assay: Cell cycle arrest in human Bel7402 cells assessed as accumulation at S phase at 0.3 uM after 48 hrs by propidium iodide staining-based FACS analysis (reference value: 39.17 %); type: functional; in short: as §1
# [28] = system: Bel-7402; assay: Induction of apoptosis in human Bel7402 cells assessed as viable cells at 0.6 uM after 2 days by Annexin-V/FITC-propidium iodide staining-based flow cytometry (reference value: 94.1 %); type: functional; details: Bel-7402, 48 h, read-out: Activity
# [29] = system: Bel-7402; assay: Induction of apoptosis in human Bel7402 cells assessed as increase in caspase 8 expression after 48 hrs by Western blotting analysis; type: functional, cell-based; in short: as §3
# [30] = system: Bel-7402; assay: Induction of apoptosis in human Bel7402 cells assessed as increase in cytochrome C expression after 48 hrs by Western blotting analysis; type: functional, cell-based; in short: as §3
# [31] = system: Bel-7402; assay: Induction of apoptosis in human Bel7402 cells assessed as early apoptotic cells at 0.6 uM after 2 days by Annexin-V/FITC-propidium iodide staining-based flow cytometry (reference value: 2.6 %); type: functional
# [32] = system: Bel-7402; assay: Induction of apoptosis in human Bel7402 cells assessed as increase in caspase 3 expression after 48 hrs by Western blotting analysis; type: functional, cell-based; in short: as §3
# [33] = system: Bel-7402; assay: Induction of apoptosis in human Bel7402 cells assessed as increase in caspase 9 expression after 48 hrs by Western blotting analysis; type: functional, cell-based; in short: as §3
# [34] = system: Bel-7402; assay: Induction of apoptosis in human Bel7402 cells assessed as early and late apoptotic cells at 0.3 uM after 2 days by Annexin-V/FITC-propidium iodide staining-based flow cytometry (reference value: 4.8 %); type: functional
# [35] = system: Bel-7402; assay: Cell cycle arrest in human Bel7402 cells assessed as accumulation at G2/M phase at 0.15 uM after 48 hrs by propidium iodide staining-based FACS analysis (reference value: 12.60 %); type: functional; in short: as §1
# [36] = system: Bel-7402; assay: Induction of apoptosis in human Bel7402 cells assessed as reduction in Bcl2 expression after 48 hrs by Western blotting analysis; type: functional, cell-based; in short: as §3
# [37] = system: Bel-7402; assay: Induction of apoptosis in human Bel7402 cells assessed as necrotic cells at 0.15 uM after 2 days by Annexin-V/FITC-propidium iodide staining-based flow cytometry (reference value: 1.1 %); type: functional
# [38] = system: Bel-7402; assay: Cytotoxicity against human Bel7402 cells after 72 hrs by MTT assay; type: functional, cell-based; details: Bel-7402, 72 h; in short: as §2
# [39] = system: Bel-7402; assay: Induction of apoptosis in human Bel7402 cells assessed as necrotic cells at 0.3 uM after 2 days by Annexin-V/FITC-propidium iodide staining-based flow cytometry (reference value: 1.1 %); type: functional
# [40] = system: Bel-7402; assay: Cell cycle arrest in human Bel7402 cells assessed as accumulation at S phase at 0.15 uM after 48 hrs by propidium iodide staining-based FACS analysis (reference value: 39.17 %); type: functional; in short: as §1
# [41] = system: Bel-7402; assay: Induction of apoptosis in human Bel7402 cells assessed as necrotic cells at 0.6 uM after 2 days by Annexin-V/FITC-propidium iodide staining-based flow cytometry (reference value: 1.1 %); type: functional
# [42] = system: Bel-7402; assay: Induction of apoptosis in human Bel7402 cells assessed as increase in Bax expression after 48 hrs by Western blotting analysis; type: functional, cell-based; in short: as §3
smiles,measurement,setting,value
C=C1C(=O)[C@@]23C(=O)O[C@H]4CCC(C)(C)[C@H]5[C@H](O)OC[C@@]45[C@@H]2CC[C@@H]1[C@H]3OC(=O)c1ccc(Cl)cc1,Activity,[1],18.5%
same,Activity,[2],28.76%
same,Activity,[3],82.4%
same,Activity,[4],51.07%
same,Activity,[5],14.8%
same,Activity,[6],8.8%
same,IC50,[7],1220 nM
same,viability at 0.15 µM,[8],84.6%
same,IC50,[9],240 nM
same,Activity,[10],28.1%
same,viability at 0.3 µM,[11],66.5%
same,Activity,[12],Dose-dependent effect
same,Activity,[13],20.48%
same,Activity,[14],2.07%
same,Activity,[15],14.3%
same,Activity,[16],20.17%
same,Activity,[17],Dose-dependent effect
same,Activity,[18],54.4%
same,Activity,[19],5.5%
same,Activity,[20],14.86%
same,Activity,[21],31.97%
same,Activity,[22],50.5%
same,IC50,[23],280 nM
same,Activity,[24],Dose-dependent effect
same,Activity,[25],46.18%
same,Activity,[26],50.28%
same,Activity,[27],29.24%
same,viability at 0.6 µM,[28],48.8%
same,Activity,[29],Dose-dependent effect
same,Activity,[30],Dose-dependent effect
same,Activity,[31],22.4%
same,Activity,[32],Dose-dependent effect
same,Activity,[33],Dose-dependent effect
same,Activity,[34],33.3%
same,Activity,[35],15.1%
same,Activity,[36],Dose-dependent effect
same,Activity,[37],1%
same,IC50,[38],870 nM
same,Activity,[39],0.3%
same,Activity,[40],38.72%
same,Activity,[41],0.7%
same,Activity,[42],Dose-dependent effect
C=C1C(=O)[C@@]23C(=O)O[C@H]4CCC(C)(C)[C@H]5[C@H](O)OC[C@@]45[C@@H]2CC[C@@H]1[C@H]3OC(=O)c1ccc(C)cc1,IC50,[7],610 nM
same,IC50,[9],140 nM
same,IC50,[23],450 nM
same,IC50,[38],1010 nM
C=C1C(=O)[C@@]23C(=O)O[C@H]4CCC(C)(C)[C@H]5[C@H](O)OC[C@@]45[C@@H]2CC[C@@H]1[C@H]3OC(C)=O,IC50,[7],1990 nM
same,IC50,[9],1110 nM
same,IC50,[23],1590 nM
same,IC50,[38],1970 nM
